{"source": "ChEMBL document CHEMBL1142173", "about": "“Novel macrolide resistance module carried by the IncP-1beta resistance plasmid pRSB111, isolated from a wastewater treatment plant” (2007)", "assay_type_in_all_cases": "functional", "key": {"[1]": {"tested_on": "Pseudomonas sp.", "test": "Antibacterial activity against Pseudomonas sp. B13 GFP1 containing multiresistance plasmid pRSB101"}, "[2]": {"tested_on": "Pseudomonas sp.", "test": "Antibacterial activity against Pseudomonas sp. B13 GFP1 containing macrolide resistance plasmid pRSB111", "summary_of_the_method": "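Host is Pseudomonas sp. strain B13 GFP1 carrying pRSB111, captured by exogenous mating from wastewater-plant final effluent. It is maintained in LB with erythromycin (300 μg/ml) at 30°C. MIC is in μg/ml, with the plasmid-free B13 GFP1 strain tested alongside.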"}, "[3]": {"tested_on": "Pseudomonas sp.", "test": "Antibacterial activity against Pseudomonas sp. B13 GFP1"}, "[4]": {"tested_on": "Escherichia coli", "test": "Antibacterial activity against Escherichia coli DH5alpha containing macrolide-resistant pUC18-mph(E)-mrx(E) region", "summary_of_the_method": "(§1)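 Host is E. coli DH5α carrying pUC18 with PCR-amplified fragments of the pRSB111 macrolide resistance region (covering mphR(E), mph(E) and/or mrx(E)). MIC is read per recombinant strain, with DH5α carrying empty pUC18 as control.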"}, "[5]": {"tested_on": "Escherichia coli", "test": "Antibacterial activity against Escherichia coli DH5-alpha containing macrolide-resistant pUC18-mrx(E) region", "details": "DH5alpha", "summary_of_the_method": "as §1"}, "[6]": {"tested_on": "Escherichia coli", "test": "Antibacterial activity against Escherichia coli DH5-alpha containing pUC18", "details": "DH5alpha", "summary_of_the_method": "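MIC measured for E. coli DH5α transformed with the empty vector pUC18, which served as the control. It was tested alongside DH5α carrying pUC18 clones of PCR-amplified fragments of the pRSB111 macrolide resistance region (mphR(E), mph(E), mrx(E)).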"}, "[7]": {"tested_on": "Escherichia coli", "test": "Antibacterial activity against Escherichia coli DH5-alpha containing macrolide-resistant pUC18-mph(E) region", "details": "DH5alpha", "summary_of_the_method": "as §1"}}, "data": [{"smiles": "CC[C@H]1OC(=O)C[C@@H](O)[C@H](C)[C@@H](O[C@@H]2O[C@H](C)[C@@H](O[C@H]3C[C@@](C)(O)[C@@H](O)[C@H](C)O3)[C@H](N(C)C)[C@H]2O)[C@@H](CC=O)C[C@@H](C)C(=O)/C=C/C(C)=C/[C@@H]1CO[C@@H]1O[C@H](C)[C@@H](O)[C@@H](OC)[C@H]1OC", "note": "[TYLOSIN]", "values": [{"measurement": "MIC", "setting": "[1]", "value": 150, "unit": "µg/mL"}, {"measurement": "MIC", "setting": "[2]", "value": 400, "unit": "µg/mL"}, {"measurement": "MIC", "setting": "[3]", "value": 150, "unit": "µg/mL"}]}, {"smiles": "CC[C@H]1OC(=O)[C@H](C)[C@@H](O[C@H]2C[C@@](C)(OC)[C@@H](O)[C@H](C)O2)[C@H](C)[C@@H](O[C@@H]2O[C@H](C)C[C@H](N(C)C)[C@H]2O)[C@](C)(O)C[C@@H](C)C(=O)[C@H](C)[C@@H](O)[C@]1(C)O", "note": "[ERYTHROMYCIN]", "values": [{"measurement": "MIC", "setting": "[4]", "value": 2400, "unit": "µg/mL"}, {"measurement": "MIC", "setting": "[5]", "value": 150, "unit": "µg/mL"}, {"measurement": "MIC", "setting": "[6]", "value": 200, "unit": "µg/mL"}, {"measurement": "MIC", "setting": "[1]", "value": 2500, "unit": "µg/mL"}, {"measurement": "MIC", "setting": "[7]", "value": 250, "unit": "µg/mL"}, {"measurement": "MIC", "setting": "[2]", "value": 2500, "unit": "µg/mL"}, {"measurement": "MIC", "setting": "[3]", "value": 20, "unit": "µg/mL"}]}, {"smiles": "CC[C@H]1OC(=O)[C@H](C)[C@@H](O[C@H]2C[C@@](C)(OC)[C@@H](O)[C@H](C)O2)[C@H](C)[C@@H](O[C@@H]2O[C@H](C)C[C@H](N(C)C)[C@H]2O)[C@](C)(O)C[C@@H](C)/C(=N\\OCOCCOC)[C@H](C)[C@@H](O)[C@]1(C)O", "note": "[ROXITHROMYCIN]", "values": [{"measurement": "MIC", "setting": "[4]", "value": 2500, "unit": "µg/mL"}, {"measurement": "MIC", "setting": "[5]", "value": 300, "unit": "µg/mL"}, {"measurement": "MIC", "setting": "[6]", "value": 450, "unit": "µg/mL"}, {"measurement": "MIC", "setting": "[1]", "value": 1200, "unit": "µg/mL"}, {"measurement": "MIC", "setting": "[7]", "value": 550, "unit": "µg/mL"}, {"measurement": "MIC", "setting": "[2]", "value": 1400, "unit": "µg/mL"}, {"measurement": "MIC", "setting": "[3]", "value": 25, "unit": "µg/mL"}]}]}
